{
  "source": "paper PMC2804977",
  "about": "(Biochemical and biophysical research communications, 2009)",
  "key": {"[1]": {"target": "T1, 15F3 of Fn (Rattus norvegicus, UniProt P04937)", "T1 sequence (P04937 2193-2286 limits assumed)": "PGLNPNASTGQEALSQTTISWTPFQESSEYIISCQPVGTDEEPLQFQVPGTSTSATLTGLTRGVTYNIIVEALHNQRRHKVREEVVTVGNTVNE", "experiment": "Intrinsic Trp fluorescence quenching titration of 15F3", "format": "binding", "summary_of_the_method": "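Titration of the rat Fn 15th type III module (1 μM) with varied test peptide concentrations; intrinsic Trp emission spectra recorded after 5 min. Intensity at 350 nm was fitted to derive KD. Data were corrected for dilution and inner-filter effect.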"}, "[2]": {"target": "T1, 15F3 of Fn", "experiment": "Stopped-flow binding kinetics with 15F3", "details": "25 °C", "summary_of_the_method": "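Rat Fn 15th type III module (1 μM) in PBS was rapidly mixed with test peptide (25–400 μM, at least 25-fold excess for pseudo-first-order conditions). Trp emission above 320 nm (295 nm excitation, 320 nm cut-off filter) was recorded at 25 °C, 1000 points per trace. Averaged traces were fitted single-exponentially for kobs; kobs versus peptide concentration gave kon and koff. Three experiments were averaged.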"}},
  "data": [
    {"substance": "LIPAD", "values": [
      {"measurement": "affinity for 15F3", "setting": "[1]", "result": "moderate affinity"},
      {"measurement": "binding kinetics to 15F3", "setting": "[2]", "result": "slow binding kinetics"}
    ]}
  ]
}
